system: Vaccinia virus; test: Antiviral activity against Vaccinia virus infected in HEL cells assessed as inhibition of virus-induced cytopathogenicity after 4 days; assay type: functional, organism-based; conditions: Orthopoxvirus vaccinia, 96 h
Procedure, shortened: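 Confluent HEL or HeLa monolayers infected with 100 CCID50 of virus in the presence of varying compound concentrations.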

SMILES | EC50
CCOC(=O)c1c(C)nc(NCCNc2ccnc3cc(Cl)ccc23)nc1-c1ccccc1 | > 4 µM
CCOC(=O)c1c(C)nc(NCCCNc2ccnc3cc(Cl)ccc23)nc1-c1ccccc1 | > 100 µM
CCOC(=O)c1c(C)nc(NCCCCNc2ccnc3cc(Cl)ccc23)nc1-c1ccccc1 | > 100 µM
CCOC(=O)c1c(C)nc(NCCCNc2ccnc3cc(Cl)ccc23)nc1C | > 100 µM
CCOC(=O)c1c(C)nc(NCCCCNc2ccnc3cc(Cl)ccc23)nc1C | > 100 µM
Cc1nc(NCCCNc2ccnc3cc(Cl)ccc23)nc(-c2cccc([N+](=O)[O-])c2)c1C(=O)OC(C)C | > 4 µM
Cc1nc(NCCNc2ccnc3cc(Cl)ccc23)nc(-c2ccccc2[N+](=O)[O-])c1C(=O)OC(C)C | > 20 µM
Cc1nc(NCCCCNc2ccnc3cc(Cl)ccc23)nc(-c2ccccc2[N+](=O)[O-])c1C(=O)OC(C)C | > 4 µM
Nc1nc2c(ncn2COCCO)c(=O)[nH]1 [ACYCLOVIR] | > 250 µM
Nc1nc(O)c2ncn(COC(CO)CO)c2n1 [GANCICLOVIR] | > 100 µM

— ChEMBL document CHEMBL2021854, “2-Aminopyrimidine based 4-aminoquinoline anti-plasmodial agents. Synthesis, biological activity, structure-activity relationship and mode of action studies” (Eur J Med Chem, 2012)
